Experimental data as given in ChEMBL document CHEMBL1122744, “2-Chloroethyl (methylsulfonyl)methanesulfonate and related (methylsulfonyl)methanesulfonates. Antineoplastic activity in vivo” (J Med Chem, 1984).

Experiments:
[1] = system: Mus musculus; test: Change in weight by day 5, obtained by subtracting treated groups of animals minus control groups of animals at dose 22 mg/kg in exp4.
[2] = Ratio of median survival times for non-survivors at dose 22 mg/kg in exp3; assay type: functional
Procedure, shortened: (§1)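 Mice were inoculated ip with 10^6 P388 leukemia cells on day 0. Groups of six (occasionally five) were dosed ip qd on days 1–5 with fresh suspensions; 30 mice served as untreated controls. Deaths were recorded daily up to day 60. T/C% compares the median survival of treated non-survivors (<60 days) with the control median. Medians used grouped data when there were no 30-day survivors, otherwise ungrouped data. t = toxic.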

[3] = system: Mus musculus; test: Change in weight by day 5, obtained by subtracting treated groups of animals minus control groups of animals at dose 33 mg/kg in exp2.; assay type: functional
Procedure, shortened: (§2)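 Mice were inoculated ip with 10^6 P388 leukemia cells on day 0 and weighed 19–22 g that day. Compound was given ip once daily on days 1–5, within about 5 min of preparing the solution or suspension, to groups of six (occasionally five). Thirty inoculated untreated mice served as controls. The value is the average weight change of treated mice minus that of controls on day 5.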

[4] = system: Mus musculus; test: Median survival time of the treated control groups, in which there are no 30-day survivors at dose 22 mg/kg in exp3; assay type: functional
[5] = system: Mus musculus; test: Mortality by day 5 expressed as number of mice died to the total treated at dose 100 mg/kg in exp1; 1/6; assay type: ADME, organism-based; design: dose 100 mg/kg; conditions: in vivo
[6] = system: Mus musculus; test: Mortality by day 5 expressed as number of mice died to the total treated at dose 15 mg/kg in exp4; 0/6; assay type: ADME, organism-based; design: dose 15 mg/kg; conditions: in vivo
[7] = system: Mus musculus; test: Median survival time of the treated control groups, in which there are no 30-day survivors at dose 33 mg/kg in exp3; assay type: functional
[8] = system: Mus musculus; test: Change in weight by day 5, obtained by subtracting treated groups of animals minus control groups of animals at dose 15 mg/kg in exp3.; assay type: functional
Procedure, shortened: as §2

[9] = Ratio of number of 60-day survivors to the total treated mice at dose 50 mg/kg in exp4; 6/6; assay type: functional
[10] = system: Mus musculus; test: Change in weight by day 5, obtained by subtracting treated groups of animals minus control groups of animals at dose 50 mg/kg in exp1.; assay type: functional
Procedure, shortened: as §2

[11] = Ratio of number of 60-day survivors to the total treated mice at dose 50 mg/kg in exp2; 0/5; assay type: functional
[12] = system: Mus musculus; test: Change in weight by day 5, obtained by subtracting treated groups of animals minus control groups of animals at dose 100 mg/kg in exp2.; assay type: functional
Procedure, shortened: as §2

[13] = Ratio of median survival times for non-survivors at dose 50 mg/kg in exp2; assay type: functional
Procedure, shortened: as §1

[14] = system: Mus musculus; test: Mortality by day 5 expressed as number of mice died to the total treated at dose 15 mg/kg in exp3; 0/5; assay type: ADME, organism-based; design: dose 15 mg/kg; conditions: in vivo
[15] = system: Mus musculus; test: Median survival time of the untreated control groups, in which there are no 30-day survivors at dose 22 mg/kg in exp3; assay type: functional
[16] = Ratio of median survival times for non-survivors at dose 22 mg/kg in exp7; assay type: functional
[17] = system: Mus musculus; test: Median survival time of the treated control groups, in which there are no 30-day survivors at dose 50 mg/kg in exp6; assay type: functional
[18] = system: Mus musculus; test: Mortality by day 5 expressed as number of mice died to the total treated at dose 33 mg/kg in exp2; 0/5; assay type: ADME, organism-based; design: dose 33 mg/kg; conditions: in vivo
[19] = system: Mus musculus; test: Change in weight by day 5, obtained by subtracting treated groups of animals minus control groups of animals at dose 100 mg/kg in exp1; assay type: functional
Procedure, shortened: as §2

[20] = system: Mus musculus; test: Median survival time of the untreated control groups, in which there are no 30-day survivors at dose 100 mg/kg in exp1; assay type: functional
[21] = Ratio of number of 30-day survivors to the total treated mice at dose 50 mg/kg in exp8; 4/6; assay type: functional
[22] = Number of 30-day survivors at dose 50 mg/kg in exp7*-one death on 6th day, one death on 27th day & four 30 day survivors; 4/6
[23] = system: Mus musculus; test: Change in weight by day 5, obtained by subtracting treated groups of animals minus control groups of animals at dose 50 mg/kg in exp8; assay type: functional
Procedure, shortened: as §2

[24] = system: Mus musculus; test: Change in weight by day 5, obtained by subtracting treated groups of animals minus control groups of animals at dose 50 mg/kg in exp4.; assay type: functional
Procedure, shortened: as §2

[25] = system: Mus musculus; test: Median survival time of the treated control groups, in which there are no 30-day survivors at dose 50 mg/kg in exp2; assay type: functional
[26] = system: Mus musculus; test: Change in weight by day 5, obtained by subtracting treated groups of animals minus control groups of animals at dose 50 mg/kg in exp6; assay type: functional
Procedure, shortened: as §2

[27] = Ratio of median survival times for non-survivors at dose 100 mg/kg in exp2; assay type: functional
Procedure, shortened: as §1

[28] = Ratio of median survival times for non-survivors at dose 33 mg/kg in exp3; assay type: functional
[29] = system: Mus musculus; test: Median survival time of the treated control groups, in which there are no 30-day survivors at dose 50 mg/kg in exp8; assay type: functional
[30] = system: Mus musculus; test: Mortality by day 5 expressed as number of mice died to the total treated at dose 50 mg/kg in exp8; 0/6; assay type: ADME, organism-based; design: dose 50 mg/kg; conditions: in vivo
[31] = system: Mus musculus; test: Change in weight by day 5, obtained by subtracting treated groups of animals minus control groups of animals at dose 22 mg/kg in exp5; assay type: functional
Procedure, shortened: as §2

[32] = system: Mus musculus; test: Median survival time of the untreated control groups, in which there are no 30-day survivors at dose 33 mg/kg in exp5; assay type: functional
[33] = system: Mus musculus; test: Change in weight by day 5, obtained by subtracting treated groups of animals minus control groups of animals at dose 100 mg/kg in exp8; assay type: functional
Procedure, shortened: as §2

[34] = system: Mus musculus; test: Change in weight by day 5, obtained by subtracting treated groups of animals minus control groups of animals at dose 33 mg/kg in exp3.; assay type: functional
Procedure, shortened: as §2

[35] = system: Mus musculus; test: Mortality by day 5 expressed as number of mice died to the total treated at dose 33 mg/kg in exp5; 0/6; assay type: ADME, organism-based; design: dose 33 mg/kg; conditions: in vivo
[36] = system: Mus musculus; test: Mortality by day 5 expressed as number of mice died to the total treated at dose 50 mg/kg in exp5; 0/6; assay type: ADME, organism-based; design: dose 50 mg/kg; conditions: in vivo
[37] = system: Mus musculus; test: Median survival time of the treated control groups, in which there are no 30-day survivors at dose 15 mg/kg in exp3; assay type: functional
[38] = Ratio of median survival times for non-survivors at dose 75 mg/kg in exp2; assay type: functional
[39] = system: Mus musculus; test: Median survival time of the untreated control groups, in which there are no 30-day survivors at dose 150 mg/kg in exp2; assay type: functional
[40] = system: Mus musculus; test: Change in weight by day 5, obtained by subtracting treated groups of animals minus control groups of animals at dose 200 mg/kg in exp1.; assay type: functional
Procedure, shortened: as §2

[41] = system: Mus musculus; test: Median survival time of the untreated control groups, in which there are no 30-day survivors at dose 15 mg/kg in exp3; assay type: functional
[42] = system: Mus musculus; test: Change in weight by day 5, obtained by subtracting treated groups of animals minus control groups of animals at dose 50 mg/kg in exp5; assay type: functional
Procedure, shortened: as §2

[43] = system: Mus musculus; test: Median survival time of the treated control groups, in which there are no 30-day survivors at dose 50 mg/kg in exp1; assay type: functional

Question: With CS(=O)(=O)CS(=O)(=O)OCCCl as the molecule, how does the Change in weight [1] read?
Answer: -1.2

Question: And the Ratio [2]?
Answer: 166

Question: And the Change in weight [3]?
Answer: -2.5

Question: What about the Median survival time [4] of the same molecule?
Answer: 18.5

Question: And the Mortality [5]?
Answer: 1

Question: What about the Mortality [6] of the same molecule?
Answer: 0

Question: And the Median survival time [7]?
Answer: 22

Question: And the Change in weight [8]?
Answer: -0.9

Question: And the Ratio [9]?
Answer: 6

Question: What about the T-C [10] of the same molecule?
Answer: -3.4 g

Question: And the Ratio [11]?
Answer: 0

Question: What about the Change in weight [12] of the same molecule?
Answer: -4.1

Question: And the Ratio [13]?
Answer: 241

Question: And the Mortality [14]?
Answer: 0

Question: What about the Median survival time [15] of the same molecule?
Answer: 11.1

Question: What about the Ratio [16] of the same molecule?
Answer: 168

Question: What about the Median survival time [17] of the same molecule?
Answer: 43.5

Question: What about the Mortality [18] of the same molecule?
Answer: 0

Question: What about the T-C [19] of the same molecule?
Answer: -4 g

Question: What about the Median survival time [20] of the same molecule?
Answer: 11.2

Question: What about the Ratio [21] of the same molecule?
Answer: 4

Question: And the 30-day survivors [22]?
Answer: 4

Question: What about the Change in weight [23] of the same molecule?
Answer: -1.6

Question: And the Change in weight [24]?
Answer: -3

Question: And the Median survival time [25]?
Answer: 27

Question: What about the Change in weight [26] of the same molecule?
Answer: -3.1

Question: And the Ratio [27]?
Answer: 200

Question: What about the Ratio [28] of the same molecule?
Answer: 198

Question: And the Median survival time [29]?
Answer: 30

Question: What about the Mortality [30] of the same molecule?
Answer: 0

Question: What about the Change in weight [31] of the same molecule?
Answer: -1.3

Question: And the Median survival time [32]?
Answer: 12

Question: What about the Change in weight [33] of the same molecule?
Answer: -6

Question: And the Change in weight [34]?
Answer: -2.8

Question: And the Mortality [35]?
Answer: 0

Question: And the Mortality [36]?
Answer: 0

Question: And the Median survival time [37]?
Answer: 16

Question: What about the Ratio [38] of the same molecule?
Answer: 156

Question: And the Median survival time [39]?
Answer: 11.2

Question: And the T-C [40]?
Answer: -5 g

Question: What about the Median survival time [41] of the same molecule?
Answer: 11.1

Question: What about the Change in weight [42] of the same molecule?
Answer: -2.2

Question: What about the Median survival time [43] of the same molecule?
Answer: 31.5
